Measured values published in ChEMBL document CHEMBL3585255, “The Cephalostatins. 24. Isolation, Structure, and Cancer Cell Growth Inhibition of Cephalostatin 20” (2015).

Key:
Assay type in all cases: functional
[1] = Cytotoxicity against human BxPC3 cells after 48 hrs by sulforhodamine B assay; conditions: BXPC-3, 48 h
Outline: (§1)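 Cells in RPMI1640 with 5% fetal bovine serum were plated in 96-well plates and incubated 24 h before serial dilutions of compound were added. After 48 h exposure, cells were fixed with trichloroacetic acid and stained with sulforhodamine B, and optical density was read on a plate reader. GI50, the concentration giving 50% reduction in net protein increase, was calculated from the OD data.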

[2] = system: MCF7; experiment: Cytotoxicity against human MCF7 cells after 48 hrs by sulforhodamine B assay; conditions: MCF7, 48 h; outline: as §1
[3] = system: SF-268; experiment: Cytotoxicity against human SF268 cells after 48 hrs by sulforhodamine B assay; conditions: SF-268, 48 h; outline: as §1
[4] = system: NCI-H460; experiment: Cytotoxicity against human NCI-H460 cells after 48 hrs by sulforhodamine B assay; conditions: NCI-H460, 48 h; outline: as §1
[5] = Cytotoxicity against human KM20L2 cells after 48 hrs by sulforhodamine B assay; conditions: KM-20L2, 48 h; outline: as §1
[6] = system: DU-145; experiment: Cytotoxicity against human DU145 cells after 48 hrs by sulforhodamine B assay; conditions: DU-145, 48 h; outline: as §1

**Q.** Which GI50 [1] does the source give for C[C@@H]1[C@H]2CC=C3[C@@H]4CC[C@H]5Cc6nc7c(nc6C[C@]5(C)[C@H]4CC(=O)[C@@]32COC1(O)[C@H](O)CC(C)(C)O)C[C@@H]1CC[C@H]2C3=C[C@@H]4O[C@]5(O[C@](C)(CO)C[C@H]5O)[C@@H](C)[C@]4(O)[C@@]3(C)[C@H](O)C[C@@H]2[C@@]1(C)C7 (some centres not stated) [CEPHALOSTATIN 9] here?
**A.** 14 nM

**Q.** What about the GI50 [2] of the same molecule?
**A.** 110 nM

**Q.** And the GI50 [3]?
**A.** 150 nM

**Q.** What about the GI50 [4] of the same molecule?
**A.** 39 nM

**Q.** What about the GI50 [5] of the same molecule?
**A.** 58 nM

**Q.** What about the GI50 [6] of the same molecule?
**A.** > 1100 nM

**Q.** What does the source list for C[C@@H]1[C@]2(O[C@H]3C=C4[C@@H]5CC[C@H]6Cc7nc8c(nc7C[C@]6(C)[C@H]5C[C@@H](O)[C@]4(C)[C@]31O)C[C@@H]1CC[C@H]3[C@@]45O[C@@H]4C[C@@H]4[C@H](C)[C@@]6(OC[C@@]45C(=O)C[C@]3(O)[C@@]1(C)C8)OC(C)(C)C[C@H]6O)O[C@](C)(CO)C[C@H]2O [CEPHALOSTATIN 4]?
**A.** GI50 [1]: 36 nM; GI50 [2]: 43 nM; GI50 [3]: 21 nM; GI50 [4]: 44 nM; GI50 [5]: 39 nM; GI50 [6]: 31 nM
